SMILES strings stand for the structures.

Assay type in all cases: functional
Test [1] deals with Rattus norvegicus. In words: Inhibition of passive cutaneous anaphylaxis (PCA) reaction in rats by intraperitoneal administration of 5 mg/kg. Conditions: ip. The method in brief:
(§1)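 Rats were sensitized by intradermal antiserum dilutions at several dorsal sites. After 48 h they were challenged iv with 1 mg ovalbumin in 1 mL saline containing 0.25% Evans blue. Drug was suspended in 1% gum tragacanth in saline and given ip or orally 10–15 min before challenge. Rats were killed 30 min later and the mean orthogonal wheal diameter was measured.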

The test system of test [2] is Rattus norvegicus. The experiment in a line: Ability to inhibit the passive cutaneous anaphylaxis (PCA) reaction in rats by peroral administration of 2 mg/kg. Conditions: route oral. The method in brief: as §1
In test [3] the test system is Rattus norvegicus. The experiment in a line: Ability to inhibit the passive cutaneous anaphylaxis (PCA) reaction in rats by intravenous administration of 0.5 mg/kg. The method in brief: (§2)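 Rats were given intradermal antiserum dilutions on the back. At 48 h, drug dissolved in the challenge solution (1 mg ovalbumin, 0.25% Evans blue, 1 mL saline) was injected iv with the antigen; sodium bicarbonate in slight molar excess was used if needed. Wheal diameters were read 30 min later and plotted against antiserum concentration, with the least-squares line extrapolated to a zero-antiserum base value. Five rats per group.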

For test [4], the system named is Rattus norvegicus. In words: Inhibition of the passive cutaneous anaphylaxis (PCA) reaction in rats by intravenous administration of 0.01 mg/kg. The method in brief: as §2
Test [5] concerns Rattus norvegicus. The experiment in a line: Inhibition of passive cutaneous anaphylaxis (PCA) reaction in rats, peroral administration 5 mg/kg. Conditions: route oral. The method in brief:
as §1

Test [6] concerns Rattus norvegicus. In words: Inhibition of the passive cutaneous anaphylaxis (PCA) reaction in rats by intravenous administration of 0.1 mg/kg. The method in brief: as §2

What is called inhibition in vivo is how much of the control response was suppressed. Read a high inhibition in vivo as strong suppression. As for `Cn1c2ccc(Cl)cc2c(=O)n2nc(-c3nn[nH]n3)cc12`, the inhibition in vivo at 5 mg/kg in the test on Rattus norvegicus [1] amounted to 100%; in the test with Rattus norvegicus [5], 0%. The molecule further had an inhibition in vivo at 2 mg/kg in the test on Rattus norvegicus [2] of 39%. The inhibition in vivo at 0.5 mg/kg with Rattus norvegicus [3] was determined as 100%. The same molecule yielded an inhibition in vivo at 0.01 mg/kg in the test on Rattus norvegicus [4] of 17%.
For `CSc1ccc2nc3cc(C(=O)Nc4nn[nH]n4)nn3c(O)c2c1`, the inhibition in vivo at 5 mg/kg with Rattus norvegicus [1] was determined as 90%.
Turning to `O=C(Nc1nn[nH]n1)c1cc2nc3ccccc3c(O)n2n1`, the inhibition in vivo at 5 mg/kg in the test on Rattus norvegicus [1] came to 100%; in the test with Rattus norvegicus [5], 1%.
In the case of `O=C(O)c1cc2nc3ccc(F)cc3c(O)n2n1`, the values for the inhibition in vivo at 5 mg/kg with Rattus norvegicus [1] and in the test with Rattus norvegicus [5] were 95% and 16%, respectively. Moreover, the inhibition in vivo at 0.01 mg/kg with Rattus norvegicus [4] was determined as 2%. Further, the inhibition in vivo at 0.1 mg/kg in the test with Rattus norvegicus [6] is 62%.
Turning to `CCn1c2ccc(Cl)cc2c(=O)n2nc(C(=O)O)cc12`, in the test on Rattus norvegicus [6], the inhibition in vivo at 0.1 mg/kg stood at 16%.
As for `Nc1ccc2nc3cc(C(=O)O)nn3c(O)c2c1`, the inhibition in vivo at 5 mg/kg stood at 38% in the test with Rattus norvegicus [1] and 16% with Rattus norvegicus [5].
For `COc1cc2c(=O)n3nc(C(=O)O)cc3n(C)c2cc1OC`, in that order: 100% and 6%.
Consider `COc1ccc2nc3cc(C(=O)O)nn3c(O)c2c1`, for which the values for the inhibition in vivo at 5 mg/kg with Rattus norvegicus [1] and in the test with Rattus norvegicus [5] were 94% and 0%, respectively. Moreover, the inhibition in vivo at 0.01 mg/kg with Rattus norvegicus [4] was determined as 30%.
As to `O=C(O)c1ccc2c(O)n3nc(C(=O)O)cc3nc2c1`, testing at 5 mg/kg in the test on Rattus norvegicus [1] gave an inhibition in vivo of 74%. Moreover, the inhibition in vivo at 0.1 mg/kg with Rattus norvegicus [6] came to 56%.
`CCOC(=O)c1cc2n(CC)c3ccc(Cl)cc3c(=O)n2n1` registered an inhibition in vivo at 5 mg/kg with Rattus norvegicus [1] of 100%.
Turning to `COc1cccc2nc3cc(C(=O)O)nn3c(O)c12`, the results for the inhibition in vivo at 5 mg/kg in the test with Rattus norvegicus [1] and with Rattus norvegicus [5] were 62% and 18%, respectively.
In turn, `Cc1cc2n(C)c3ccc(C(=O)O)cc3c(=O)n2n1` gave an inhibition in vivo at 2 mg/kg in the test on Rattus norvegicus [2] of 9%. For the same molecule, the inhibition in vivo at 0.5 mg/kg in the test with Rattus norvegicus [3] stood at 21%.
As to `Cn1c2ccc(F)cc2c(=O)n2nc(-c3nn[nH]n3)cc12`, the inhibition in vivo at 5 mg/kg with Rattus norvegicus [1] amounted to 100%; with Rattus norvegicus [5], 8%. In addition, the inhibition in vivo at 2 mg/kg in the test on Rattus norvegicus [2] amounted to 27%. Also, in the test with Rattus norvegicus [4], 0.01 mg/kg produced 10% inhibition in vivo. Also, the inhibition in vivo at 0.1 mg/kg with Rattus norvegicus [6] came out at 100%.
In the case of `Cc1cccc2c(O)n3nc(C(=O)Nc4nn[nH]n4)cc3nc12`, the inhibition in vivo at 5 mg/kg turned out to be 100% in the test on Rattus norvegicus [1] and 9% in the test on Rattus norvegicus [5].
As to `Oc1c2cc(Cl)ccc2nc2cc(-c3nn[nH]n3)nn12`, the inhibition in vivo at 5 mg/kg with Rattus norvegicus [1] was found to be 25%; with Rattus norvegicus [5], 1%.
With `Cn1c2ccc(N)cc2c(=O)n2nc(C(=O)O)cc12`, the inhibition in vivo at 5 mg/kg in the test on Rattus norvegicus [1] worked out at 84%; in the test on Rattus norvegicus [5], 0%. In addition, in the test on Rattus norvegicus [6], the inhibition in vivo at 0.1 mg/kg was found to be 16%.
As to `Cc1cccc2c(O)n3nc(C(=O)O)cc3nc12`, the inhibition in vivo at 5 mg/kg was 58% in the test on Rattus norvegicus [1] and 0% with Rattus norvegicus [5].
In turn, `O=C(O)c1cc2n(Cc3ccccc3)c3ccc(Cl)cc3c(=O)n2n1` displayed an inhibition in vivo at 5 mg/kg with Rattus norvegicus [5] of 7%.
On to `COc1cc2nc3cc(C(=O)O)nn3c(O)c2cc1OC`, for which the values for the inhibition in vivo at 5 mg/kg with Rattus norvegicus [1] and in the test on Rattus norvegicus [5] were 97% and 5%, respectively. Further, the inhibition in vivo at 0.01 mg/kg in the test on Rattus norvegicus [4] is 16%. Also, at 0.1 mg/kg the inhibition in vivo in the test on Rattus norvegicus [6] was 100%.
In the test with Rattus norvegicus [1], `O=C(Nc1nn[nH]n1)c1cc2nc3ccc(O)cc3c(O)n2n1` returned an inhibition in vivo at 5 mg/kg of 100%. The inhibition in vivo at 0.1 mg/kg in the test on Rattus norvegicus [6] stood at 90%.
`COc1cccc2c(O)n3nc(C(=O)Nc4nn[nH]n4)cc3nc12`: the inhibition in vivo at 5 mg/kg was determined as 100% in the test with Rattus norvegicus [1] and 14% with Rattus norvegicus [5].
The molecule `CC(=O)Nc1ccc2c(c1)c(=O)n1nc(C(=O)O)cc1n2C` had an inhibition in vivo at 5 mg/kg in the test on Rattus norvegicus [5] of 0%.
`COc1cccc2nc3cc(C(=O)Nc4nn[nH]n4)nn3c(O)c12`: the inhibition in vivo at 5 mg/kg with Rattus norvegicus [1] amounted to 100%; in the test on Rattus norvegicus [5], 18%.
In the same order, the values of `O=C(O)c1ccc2nc3cc(C(=O)O)nn3c(O)c2c1` are 21% and 7%.
The molecule `COc1cccc2c(=O)n3nc(C(=O)O)cc3n(C)c12` returned an inhibition in vivo at 5 mg/kg with Rattus norvegicus [1] of 60%.
Regarding `Cn1c2ccc(NC(=O)c3ccccc3)cc2c(=O)n2nc(C(=O)O)cc12`, the inhibition in vivo at 5 mg/kg was 54% in the test on Rattus norvegicus [1] and 1% in the test on Rattus norvegicus [5].
Regarding `CCCOc1cccc2c(=O)n3nc(C(=O)O)cc3n(CCC)c12`, the inhibition in vivo at 5 mg/kg in the test with Rattus norvegicus [1] came to 72%.
Turning to `COc1ccc2c(c1)c(=O)n1nc(-c3nn[nH]n3)cc1n2C`, the inhibition in vivo at 5 mg/kg with Rattus norvegicus [1] came out at 100%; with Rattus norvegicus [5], 0%. This molecule registered an inhibition in vivo at 0.5 mg/kg with Rattus norvegicus [3] of 100%.
As to `O=C(O)c1cc2nc3ccc(Cl)cc3c(O)n2n1`, the inhibition in vivo at 5 mg/kg with Rattus norvegicus [1] was determined as 45%; in the test with Rattus norvegicus [5] it was 0%.
As for `COc1cccc2c(O)n3nc(-c4nn[nH]n4)cc3nc12`, the inhibition in vivo at 5 mg/kg with Rattus norvegicus [1] worked out at 27%; with Rattus norvegicus [5] it was 3%.
For `COc1cc2nc3cc(C(=O)Nc4nn[nH]n4)nn3c(O)c2cc1OC`, in that order: 100% and 0%.
For `Cc1ccc2nc3cc(C(=O)O)nn3c(O)c2c1`, in that order: 100% and 0%.
In the same order, the values of `Oc1c2ccccc2nc2cc(-c3nn[nH]n3)nn12` are 26% and 0%.
Regarding `COc1ccc2c(c1)c(=O)n1nc(C(=O)O)cc1n2C`, the inhibition in vivo at 5 mg/kg in the test on Rattus norvegicus [1] was 81%; with Rattus norvegicus [5], 4%. In the test with Rattus norvegicus [3], this molecule came in with an inhibition in vivo at 0.5 mg/kg of 100%. Also, the inhibition in vivo at 0.01 mg/kg with Rattus norvegicus [4] turned out to be 23%.
For `O=C(Nc1nn[nH]n1)c1cc2nc3ccc(Cl)cc3c(O)n2n1`, the inhibition in vivo at 5 mg/kg in the test with Rattus norvegicus [1] is 22%; with Rattus norvegicus [5], 8%.
For `O=C(Nc1nn[nH]n1)c1cc2n(Cc3ccccc3)c3ccc(Cl)cc3c(=O)n2n1`, in that order: 3% and 0%.
For `Cn1c2ccc(F)cc2c(=O)n2nc(C(=O)O)cc12`, the inhibition in vivo at 5 mg/kg in the test on Rattus norvegicus [1] came to 83%. Further, in the test on Rattus norvegicus [2], 2 mg/kg produced 40% inhibition in vivo. The molecule also displayed an inhibition in vivo at 0.5 mg/kg in the test with Rattus norvegicus [3] of 84%.
On to `O=C(O)c1cc2nc3cccc(C(F)(F)F)c3c(O)n2n1`, for which the inhibition in vivo at 5 mg/kg was determined as 100% with Rattus norvegicus [1] and 10% in the test with Rattus norvegicus [5].
In the same order, the values of `O=C(O)c1cc2nc3ccc(O)cc3c(O)n2n1` are 100% and 0%.
In the case of `O=C(O)c1cc2nc3c(O)cccc3c(O)n2n1`, in the test on Rattus norvegicus [1], testing at 5 mg/kg gave an inhibition in vivo of 100%. In the test with Rattus norvegicus [6], this molecule had an inhibition in vivo at 0.1 mg/kg of 75%.
For `Cn1c2ccccc2c(=O)n2nc(-c3nn[nH]n3)cc12`, the inhibition in vivo at 5 mg/kg in the test on Rattus norvegicus [1] came out at 91%; in the test on Rattus norvegicus [5], 0%. Besides, the inhibition in vivo at 2 mg/kg in the test on Rattus norvegicus [2] stood at 52%. The same molecule showed an inhibition in vivo at 0.5 mg/kg with Rattus norvegicus [3] of 84%. Further, testing at 0.1 mg/kg with Rattus norvegicus [6] gave an inhibition in vivo of 0%.
Regarding `CCOC(=O)c1cc2nc3ccccc3c(O)n2n1`, the figures for the inhibition in vivo at 5 mg/kg in the test on Rattus norvegicus [1] and in the test on Rattus norvegicus [5] were 74% and 0%, respectively.
For `O=C(O)c1cc2nc3cc(Cl)c(Cl)cc3c(O)n2n1`, in that order: 9% and 0%.
In the test on Rattus norvegicus [2], `Cc1ccc2c(c1)c(=O)n1nc(C(=O)O)cc1n2C` came in with an inhibition in vivo at 2 mg/kg of 25%. The same molecule returned an inhibition in vivo at 0.5 mg/kg with Rattus norvegicus [3] of 55%.

Values taken from ChEMBL document CHEMBL1121643, “Pyrazolo[5,1-b]quinazolin-9-ones: a new series of antiallergic agents” (1981).
